In ChEMBL document CHEMBL1914352, “Design, synthesis, docking, and biological evaluation of novel diazide-containing isoxazole- and pyrazole-based histone deacetylase probes” (J Med Chem, 2011):
Activity calls are given as the source filed them. No cut-off for these calls is given here.

Columns and labels:
HepG2 [1] = assay: Induction of apoptosis in human HepG2 cells assessed as hyperacetylation of p53 at 1 to 10 uM by Western blot analysis; type: functional, cell-based
How it was run: (§1)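 HepG2 cells are seeded at 2.7×10^5 cells/well in D7 medium (DMEM, 7% FBS), refed after 24 h, and after 1 h at 37 °C treated with DMSO or 1, 5 or 10 µM inhibitor. Lysis is in ice-cold 1% CHAPSO buffer (50 mM Hepes pH 7.4), 45 min at 4 °C. Immunoblots are probed for cleaved caspase 3 Asp175, acetyl-Lys373 p53, total p53 and GAPDH, detected by chemiluminescence, with band densitometry.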

SH-SY5Y [2] = assay: cells; type: functional, cell-based; conditions: Homo sapiens, 48 h
HepG2 [3] = assay: cells; type: functional, cell-based; conditions: Homo sapiens, HepG2, 24 h
Stromelysin-1 = Stromelysin-1 (Homo sapiens, UniProt P08254); assay: Inhibition of MMP3
[4] = target: Histone deacetylase 3/Nuclear receptor corepressor 2 (HDAC3/NCoR2) (Homo sapiens, UniProt O15379); assay: Inhibition of human recombinant HDAC3/NCoR2 using fluorophore-conjugated substrate Boc-L-Lys(Ac)-AMC; type: protein-complex assay
[5] = target: T1, Protein deacetylase HDAC6 (Homo sapiens, UniProt Q9UBN7); assay: Inhibition of human recombinant HDAC6 using fluorophore-conjugated substrate Boc-L-Lys(Ac)-AMC after 60 mins
T1 sequence (Q9UBN7 whole entry): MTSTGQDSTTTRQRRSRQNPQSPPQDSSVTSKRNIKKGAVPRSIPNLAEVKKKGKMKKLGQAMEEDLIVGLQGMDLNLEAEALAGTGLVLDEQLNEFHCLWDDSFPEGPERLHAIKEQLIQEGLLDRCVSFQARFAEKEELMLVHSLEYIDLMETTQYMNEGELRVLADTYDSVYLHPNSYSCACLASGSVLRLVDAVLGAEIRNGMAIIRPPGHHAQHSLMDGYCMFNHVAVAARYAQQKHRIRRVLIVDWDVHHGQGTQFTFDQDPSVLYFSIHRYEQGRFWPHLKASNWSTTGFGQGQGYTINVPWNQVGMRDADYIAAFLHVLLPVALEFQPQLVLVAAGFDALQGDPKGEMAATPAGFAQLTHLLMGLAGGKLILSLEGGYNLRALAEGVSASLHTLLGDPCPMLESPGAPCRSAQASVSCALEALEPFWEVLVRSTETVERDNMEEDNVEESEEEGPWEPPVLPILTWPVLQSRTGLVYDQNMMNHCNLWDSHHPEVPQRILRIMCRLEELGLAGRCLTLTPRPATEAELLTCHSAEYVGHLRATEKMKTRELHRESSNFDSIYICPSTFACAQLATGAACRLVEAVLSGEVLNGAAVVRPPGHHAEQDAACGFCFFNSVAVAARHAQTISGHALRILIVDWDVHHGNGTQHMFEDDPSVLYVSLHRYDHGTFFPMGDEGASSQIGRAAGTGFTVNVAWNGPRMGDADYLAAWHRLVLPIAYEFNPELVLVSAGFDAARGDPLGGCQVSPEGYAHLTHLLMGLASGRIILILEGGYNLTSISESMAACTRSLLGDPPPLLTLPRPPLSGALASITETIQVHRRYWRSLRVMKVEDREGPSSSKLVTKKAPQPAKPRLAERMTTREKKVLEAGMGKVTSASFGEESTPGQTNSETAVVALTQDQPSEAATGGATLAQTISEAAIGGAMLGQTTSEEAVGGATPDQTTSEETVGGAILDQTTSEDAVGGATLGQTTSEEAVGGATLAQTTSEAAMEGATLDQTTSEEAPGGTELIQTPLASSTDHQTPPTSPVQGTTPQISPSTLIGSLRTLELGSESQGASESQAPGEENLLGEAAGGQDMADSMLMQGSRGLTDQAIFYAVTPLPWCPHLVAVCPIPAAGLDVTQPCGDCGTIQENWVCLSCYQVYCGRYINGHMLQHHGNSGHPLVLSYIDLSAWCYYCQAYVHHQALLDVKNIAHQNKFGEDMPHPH

SH-SY5Y [6] = assay: cells; type: functional, cell-based; conditions: Homo sapiens, 24 h
[7] = target: Matrix metalloproteinase-14 (Homo sapiens, UniProt P50281); assay: Inhibition of MMP14
HepG2 [8] = assay: Induction of apoptosis in human HepG2 cells assessed as cleavage of caspase 3 at 1 to 10 uM after 14 hrs by Western blot analysis; type: functional, cell-based; how it was run: as §1
HepG2 [9] = assay: Induction of apoptosis in human HepG2 cells assessed as hyperacetylation of p53 after 24 hrs by Western blot analysis; type: functional, cell-based; how it was run: as §1
HepG2 [10] = assay: cells; type: functional, cell-based; conditions: Homo sapiens, HepG2, 72 h
HepG2 [11] = assay: cells; type: functional, cell-based; conditions: Homo sapiens, HepG2, 48 h
Histone deacetylase 5 = Histone deacetylase 5 (Homo sapiens, UniProt Q9UQL6); assay: Inhibition of human recombinant HDAC5 using fluorophore-conjugated substrate Boc-L-Lys(Ac)-AMC after 60 mins
[12] = target: Histone deacetylase (Homo sapiens) (UniProt Q13547+O15379+Q9UBN7+Q92769+Q9UQL6+Q8WUI4+Q9BY41+Q96DB2+P56524+Q9UKV0+Q969S8); assay: Inhibition of HDAC in retinoic acid-differentiated human SH-SY5Y cells assessed as increase in histone H4 acetylation at 1 uM after 24 hrs by Western blot analysis; type: cell-based
[13] = target: T2, Matrix metalloproteinase-9 (Homo sapiens, UniProt P14780); assay: Inhibition of MMP9
Histone deacetylase 1 = Histone deacetylase 1 (Homo sapiens, UniProt Q13547); assay: Inhibition of human recombinant HDAC1 using fluorophore-conjugated substrate Boc-L-Lys(Ac)-AMC after 60 mins
Interstitial collagenase = target: T3, Interstitial collagenase (Homo sapiens, UniProt P03956); assay: Inhibition of MMP1
T3 sequence (P03956 whole entry): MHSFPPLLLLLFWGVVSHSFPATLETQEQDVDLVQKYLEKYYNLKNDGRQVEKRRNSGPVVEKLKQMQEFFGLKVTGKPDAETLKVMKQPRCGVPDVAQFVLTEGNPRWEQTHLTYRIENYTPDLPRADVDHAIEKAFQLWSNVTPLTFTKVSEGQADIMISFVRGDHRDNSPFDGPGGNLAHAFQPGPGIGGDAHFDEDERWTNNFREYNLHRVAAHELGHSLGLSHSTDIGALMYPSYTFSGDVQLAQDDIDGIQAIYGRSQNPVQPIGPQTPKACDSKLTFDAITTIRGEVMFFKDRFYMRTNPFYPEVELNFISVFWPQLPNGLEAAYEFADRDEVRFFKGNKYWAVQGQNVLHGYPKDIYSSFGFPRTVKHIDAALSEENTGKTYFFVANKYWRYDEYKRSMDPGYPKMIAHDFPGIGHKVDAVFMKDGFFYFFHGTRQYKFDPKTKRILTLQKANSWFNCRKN

SH-SY5Y [14] = assay: cells; type: functional, cell-based; conditions: Homo sapiens, 72 h
[15] = target: T2, Matrix metalloproteinase-9; assay: Inhibition of MMP9 assessed as activity remaining at […]

T2 sequence (P14780 whole entry): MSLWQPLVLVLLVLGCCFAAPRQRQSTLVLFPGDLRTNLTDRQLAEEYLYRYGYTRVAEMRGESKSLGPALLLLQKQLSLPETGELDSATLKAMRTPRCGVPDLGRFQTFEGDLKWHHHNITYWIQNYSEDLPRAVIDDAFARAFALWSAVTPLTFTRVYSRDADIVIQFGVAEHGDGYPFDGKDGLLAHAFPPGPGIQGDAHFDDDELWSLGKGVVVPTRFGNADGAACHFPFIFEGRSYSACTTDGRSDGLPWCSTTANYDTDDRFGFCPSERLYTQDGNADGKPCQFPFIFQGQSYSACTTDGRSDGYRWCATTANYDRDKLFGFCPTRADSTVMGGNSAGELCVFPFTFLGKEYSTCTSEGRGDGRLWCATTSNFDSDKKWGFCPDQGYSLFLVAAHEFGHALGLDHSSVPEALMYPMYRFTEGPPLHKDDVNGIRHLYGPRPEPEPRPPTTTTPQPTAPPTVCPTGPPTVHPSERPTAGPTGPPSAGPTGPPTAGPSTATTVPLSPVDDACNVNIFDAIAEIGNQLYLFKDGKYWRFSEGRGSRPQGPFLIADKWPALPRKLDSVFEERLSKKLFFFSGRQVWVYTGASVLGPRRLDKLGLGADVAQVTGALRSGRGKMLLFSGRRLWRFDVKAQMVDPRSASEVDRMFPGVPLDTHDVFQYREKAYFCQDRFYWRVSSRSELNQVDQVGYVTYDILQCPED
Sequence of Histone deacetylase 3/Nuclear receptor corepressor 2 (HDAC3/NCoR2) (O15379 whole entry): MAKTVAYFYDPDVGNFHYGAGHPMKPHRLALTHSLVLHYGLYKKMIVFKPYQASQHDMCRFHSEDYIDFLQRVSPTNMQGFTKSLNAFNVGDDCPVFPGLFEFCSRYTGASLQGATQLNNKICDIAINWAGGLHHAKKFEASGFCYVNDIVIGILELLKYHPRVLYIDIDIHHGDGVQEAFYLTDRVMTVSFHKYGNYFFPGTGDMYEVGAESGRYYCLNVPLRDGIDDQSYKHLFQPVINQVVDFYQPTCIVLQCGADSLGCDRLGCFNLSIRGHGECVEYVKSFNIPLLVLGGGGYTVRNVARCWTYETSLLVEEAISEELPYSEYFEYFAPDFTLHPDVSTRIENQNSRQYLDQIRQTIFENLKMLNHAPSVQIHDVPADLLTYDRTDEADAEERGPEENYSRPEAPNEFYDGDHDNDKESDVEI
Sequence of Histone deacetylase 3/Nuclear receptor corepressor 2 (HDAC3/NCoR2) (Q9Y618 whole entry, further chain): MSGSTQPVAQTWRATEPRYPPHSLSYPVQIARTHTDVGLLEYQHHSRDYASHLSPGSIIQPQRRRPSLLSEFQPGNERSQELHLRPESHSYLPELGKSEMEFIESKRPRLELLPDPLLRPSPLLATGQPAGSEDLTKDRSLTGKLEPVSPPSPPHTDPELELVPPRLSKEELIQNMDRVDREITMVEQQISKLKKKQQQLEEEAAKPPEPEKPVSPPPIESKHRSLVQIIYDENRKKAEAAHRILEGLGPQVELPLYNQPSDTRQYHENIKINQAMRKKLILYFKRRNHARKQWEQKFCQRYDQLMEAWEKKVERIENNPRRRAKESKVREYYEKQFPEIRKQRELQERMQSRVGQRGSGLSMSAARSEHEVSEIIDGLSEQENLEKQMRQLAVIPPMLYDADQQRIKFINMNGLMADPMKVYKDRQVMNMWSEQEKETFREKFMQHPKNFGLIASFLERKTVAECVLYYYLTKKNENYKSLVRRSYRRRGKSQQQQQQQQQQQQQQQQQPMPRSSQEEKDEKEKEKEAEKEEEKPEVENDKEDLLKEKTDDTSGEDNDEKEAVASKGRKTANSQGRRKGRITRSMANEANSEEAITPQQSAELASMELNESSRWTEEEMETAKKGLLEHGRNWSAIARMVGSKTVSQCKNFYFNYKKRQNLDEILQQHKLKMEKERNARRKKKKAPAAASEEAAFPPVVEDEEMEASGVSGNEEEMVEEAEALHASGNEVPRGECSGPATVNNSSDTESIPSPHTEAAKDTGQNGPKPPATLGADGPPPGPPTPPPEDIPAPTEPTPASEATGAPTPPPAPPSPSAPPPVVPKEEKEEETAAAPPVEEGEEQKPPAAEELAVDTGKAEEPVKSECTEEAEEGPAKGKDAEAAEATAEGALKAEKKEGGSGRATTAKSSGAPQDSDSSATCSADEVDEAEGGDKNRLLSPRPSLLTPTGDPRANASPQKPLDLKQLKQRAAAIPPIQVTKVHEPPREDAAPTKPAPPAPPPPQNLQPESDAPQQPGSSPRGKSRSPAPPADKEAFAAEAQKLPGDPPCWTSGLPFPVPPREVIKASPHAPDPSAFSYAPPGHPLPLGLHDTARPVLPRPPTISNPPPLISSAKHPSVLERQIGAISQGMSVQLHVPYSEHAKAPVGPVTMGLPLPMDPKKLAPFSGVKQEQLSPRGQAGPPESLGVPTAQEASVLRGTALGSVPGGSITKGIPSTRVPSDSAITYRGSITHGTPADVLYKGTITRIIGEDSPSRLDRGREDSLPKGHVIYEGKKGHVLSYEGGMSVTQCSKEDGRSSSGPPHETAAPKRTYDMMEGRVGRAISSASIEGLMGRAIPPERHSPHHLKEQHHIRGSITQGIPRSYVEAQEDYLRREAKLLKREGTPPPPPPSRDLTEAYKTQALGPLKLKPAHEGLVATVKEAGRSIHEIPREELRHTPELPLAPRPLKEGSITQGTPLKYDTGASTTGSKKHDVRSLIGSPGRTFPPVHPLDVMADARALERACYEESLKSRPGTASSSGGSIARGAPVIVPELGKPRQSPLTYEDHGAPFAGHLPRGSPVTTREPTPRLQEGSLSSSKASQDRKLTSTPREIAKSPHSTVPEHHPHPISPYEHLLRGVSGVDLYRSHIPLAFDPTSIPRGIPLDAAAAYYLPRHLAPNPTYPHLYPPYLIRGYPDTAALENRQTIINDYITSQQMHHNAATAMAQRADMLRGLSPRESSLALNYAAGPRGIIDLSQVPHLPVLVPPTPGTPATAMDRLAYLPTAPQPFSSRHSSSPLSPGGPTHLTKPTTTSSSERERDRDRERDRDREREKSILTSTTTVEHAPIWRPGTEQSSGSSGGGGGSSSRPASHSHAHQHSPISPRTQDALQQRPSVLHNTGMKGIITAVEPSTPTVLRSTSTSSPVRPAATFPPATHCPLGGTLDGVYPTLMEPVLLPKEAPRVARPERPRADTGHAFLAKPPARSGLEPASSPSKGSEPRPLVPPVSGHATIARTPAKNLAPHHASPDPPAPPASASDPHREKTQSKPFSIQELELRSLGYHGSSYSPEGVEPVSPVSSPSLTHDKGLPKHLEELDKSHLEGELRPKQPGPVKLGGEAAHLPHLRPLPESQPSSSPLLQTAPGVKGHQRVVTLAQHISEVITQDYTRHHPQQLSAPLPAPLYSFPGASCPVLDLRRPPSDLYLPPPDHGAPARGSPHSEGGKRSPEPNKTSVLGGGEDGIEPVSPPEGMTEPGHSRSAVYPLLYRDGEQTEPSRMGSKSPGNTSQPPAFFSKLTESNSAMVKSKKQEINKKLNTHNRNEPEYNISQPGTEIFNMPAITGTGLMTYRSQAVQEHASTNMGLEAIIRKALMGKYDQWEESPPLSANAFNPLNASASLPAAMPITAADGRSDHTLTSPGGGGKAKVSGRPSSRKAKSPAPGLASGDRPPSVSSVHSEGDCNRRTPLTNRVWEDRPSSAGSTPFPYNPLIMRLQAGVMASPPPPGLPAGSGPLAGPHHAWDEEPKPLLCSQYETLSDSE
Sequence of Histone deacetylase 5 (Q9UQL6 whole entry): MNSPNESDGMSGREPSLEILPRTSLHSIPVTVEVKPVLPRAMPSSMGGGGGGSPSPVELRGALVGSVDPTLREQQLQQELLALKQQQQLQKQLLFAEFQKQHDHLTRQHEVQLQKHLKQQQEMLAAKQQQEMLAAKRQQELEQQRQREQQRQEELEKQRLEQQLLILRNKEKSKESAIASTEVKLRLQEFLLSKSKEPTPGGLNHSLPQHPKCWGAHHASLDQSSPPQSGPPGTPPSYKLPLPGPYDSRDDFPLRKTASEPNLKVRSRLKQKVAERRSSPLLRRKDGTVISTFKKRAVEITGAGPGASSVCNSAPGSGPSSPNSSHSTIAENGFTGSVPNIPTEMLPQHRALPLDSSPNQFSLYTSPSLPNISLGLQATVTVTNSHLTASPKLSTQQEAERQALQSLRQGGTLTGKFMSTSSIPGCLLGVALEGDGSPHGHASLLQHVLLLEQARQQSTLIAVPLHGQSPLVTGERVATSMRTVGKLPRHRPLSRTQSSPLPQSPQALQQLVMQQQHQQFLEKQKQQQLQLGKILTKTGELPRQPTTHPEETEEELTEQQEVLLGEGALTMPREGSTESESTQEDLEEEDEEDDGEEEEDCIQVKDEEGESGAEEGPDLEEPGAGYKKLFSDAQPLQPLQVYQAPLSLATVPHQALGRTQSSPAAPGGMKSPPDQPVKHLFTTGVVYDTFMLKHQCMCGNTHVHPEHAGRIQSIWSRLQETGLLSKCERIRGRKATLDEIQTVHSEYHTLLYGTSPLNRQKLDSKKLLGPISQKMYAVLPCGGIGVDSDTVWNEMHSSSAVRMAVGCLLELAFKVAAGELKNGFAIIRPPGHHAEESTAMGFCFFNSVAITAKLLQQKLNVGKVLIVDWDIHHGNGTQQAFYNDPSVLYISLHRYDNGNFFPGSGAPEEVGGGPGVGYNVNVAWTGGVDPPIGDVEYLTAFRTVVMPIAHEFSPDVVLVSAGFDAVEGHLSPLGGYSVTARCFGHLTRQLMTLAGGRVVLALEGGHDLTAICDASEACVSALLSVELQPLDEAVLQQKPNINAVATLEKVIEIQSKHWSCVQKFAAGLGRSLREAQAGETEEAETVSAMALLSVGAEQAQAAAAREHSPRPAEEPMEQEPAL

Row | EC50 (SH-SY5Y [2]) [µM] | EC50 (HepG2 [3]) [µM] | IC50 (Stromelysin-1) [µM] | IC50 [4] [µM] | IC50 [5] [µM] | EC50 (SH-SY5Y [6]) [µM] | IC50 [7] [µM] | EC50 (HepG2 [10]) [µM] | EC50 (HepG2 [11]) [µM] | IC50 (Histone deacetylase 5) [µM] | inhibition [12] | IC50 [13] [µM] | IC50 (Histone deacetylase 1) [µM] | IC50 (Interstitial collagenase) [µM] | EC50 (SH-SY5Y [14]) [µM] | Activity [15] [%] | SMILES | Activity (HepG2 [1]) | Activity (HepG2 [8]) | Activity (HepG2 [9])
1 | 32.2 | > 50 | 12.1 | 0.045 | 0.047 | > 50 | 9.33 | 4.9 | 11.5 | 0.932 | Active | 22.9 | 0.0822 | 108 | 23 |  | [N-]=[N+]=NCc1cc(N=[N+]=[N-])cc(C(=O)Nc2ccc(-c3cc(C(=O)NCCCCCCC(=O)NO)no3)cc2)c1 | inactive | Active | inactive
2 | 35.9 | > 50 |  | 0.128 | 0.274 | > 50 |  | 13.4 | 24.3 | 0.892 | Active |  | 0.0991 |  | 20.8 | > 70 | [N-]=[N+]=NCc1cc(Cn2cc(NC(=O)CCCCCCC(=O)NO)cn2)cc(N=[N+]=[N-])c1 |  |  | 
